Screens (PubChem BioAssay)
RAD54 branch: inhibitors of human RAD54 branch migration; Q92698; RAD54 Holliday junction branch migration, FAM/BHQ fluorescence; inhibition, % at 10.4 µM; actives 0.14% (n = 360,000); AID 602329;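 active = mean normalized replicate activity at least 40 and at least half of replicates scoring 40 or more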;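 also: inhibitors cause a drop in the FAM fluorescence signal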
Target sequence (Q92698 whole entry, looked up): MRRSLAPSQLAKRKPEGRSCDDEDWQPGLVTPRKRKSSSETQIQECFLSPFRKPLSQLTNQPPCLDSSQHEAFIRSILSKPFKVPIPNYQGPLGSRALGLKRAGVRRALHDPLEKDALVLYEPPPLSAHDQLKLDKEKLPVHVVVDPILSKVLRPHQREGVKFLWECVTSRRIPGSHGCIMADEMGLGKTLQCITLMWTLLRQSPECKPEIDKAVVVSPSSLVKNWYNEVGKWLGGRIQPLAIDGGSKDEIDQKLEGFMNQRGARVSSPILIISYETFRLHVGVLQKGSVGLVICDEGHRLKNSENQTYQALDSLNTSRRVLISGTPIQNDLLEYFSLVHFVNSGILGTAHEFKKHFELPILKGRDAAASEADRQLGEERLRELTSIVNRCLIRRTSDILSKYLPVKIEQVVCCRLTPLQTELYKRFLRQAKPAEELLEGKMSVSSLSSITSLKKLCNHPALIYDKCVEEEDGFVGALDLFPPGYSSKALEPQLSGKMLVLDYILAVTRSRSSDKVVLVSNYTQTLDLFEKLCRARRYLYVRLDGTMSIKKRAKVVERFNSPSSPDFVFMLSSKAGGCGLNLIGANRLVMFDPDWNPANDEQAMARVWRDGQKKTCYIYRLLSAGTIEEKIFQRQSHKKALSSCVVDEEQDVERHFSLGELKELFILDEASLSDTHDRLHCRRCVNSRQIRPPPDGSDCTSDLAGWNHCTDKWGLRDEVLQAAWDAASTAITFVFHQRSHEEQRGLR
dFosB act-1: mouse delta FosB homodimer activation; P13346; purified delta FosB, TAMRA-CDK5 oligo fluorescence polarization; percent of positive-control signal above neutral wells; AID 493131; actives 0.99% (n = 340,000); activation, % at 25 µM;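 active = mean activation above about 17%, with every replicate also reaching it, limit read from the data, passing the limit was not always enough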
RAD52 inh: RAD52 (human) annealing inhibition; recombinant RAD52 DNA annealing, FRET fluorescence; inhibition, % at 18.7 µM; actives 0.46% (n = 360,000);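 active = every replicate showing at least 50% inhibition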
AF4-AF9 inh: inhibitors of human MLL-AF4/AF9 interaction; actives 0.47% (n = 350,000); AlphaScreen, biotin-AF4 peptide binding to FLAG-AF9; inhibition, % at 10 µM; P42568;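 active = every replicate reaching a set inhibition limit, whatever the replicate mean, cut at about 25% in these data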
S100A4 MyoIIA: inhibitors of human S100A4 binding to myosin IIA peptide; P26447; S100A4/TAMRA-MyoIIA peptide fluorescence polarization; inhibition, % at 10.7 µM; actives 0.14% (n = 360,000); AID 652163;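 active = mean inhibition of at least 70% across replicates, with every replicate also reaching that level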
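incubation = readout 5 min after mixing, signal stable up to 60 min | system = S100A4 monomer protein | buffer or medium = HEPES pH 7.2 with CaCl2, KCl, NaCl, DTT, Triton | benchmarks = neutral control DMSO, positive control TFP | also added = fluorescent myosin IIA peptide, 5 nM | compound dosing = one concentration per compound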
dFosB act-2: activators of mouse delta FosB homodimer DNA binding. purified delta FosB, TAMRA-CDK5 oligo fluorescence polarization; normalised: neutral wells 0, positive control 100. shares compounds with dFosB act-1. activation, % at 24.9 µM. 2,400 tested, under 10 active;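 active = highest replicate activation at or above 34% and every replicate reaching that threshold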;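 also: higher polarization means more probe DNA bound by delta FosB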
A number is an active result; – = inactive; ? = inconclusive; · = no result given. The list is not random: actives were taken first. Their share in the collection is about 1.5%.

SMILES	RAD54 branch	dFosB act-1	RAD52 inh	AF4-AF9 inh	S100A4 MyoIIA	dFosB act-2
O=C(Nc1ccc(S(=O)(=O)Nc2cnc3ccccc3n2)cc1)c1cccc(OC(F)F)c1	–	57	–	–	–	–
CC(=O)Nc1ccc(S(=O)(=O)NCC2CCC(C(=O)NCCC3=CCCCC3)CC2)cc1 (stereo unspecified)	–	63	–	–	–	–
CNc1c(NS(=O)(=O)c2ccc(OC)c(Cl)c2)c(=O)oc2ccccc12	–	64.5	–	–	–	–
CN(C)CCCN1C(=O)c2cccc3c(Br)ccc(c23)C1=O	·	31.8	–	–	–	–
COc1ccc(CCNC(=O)CCCCCNc2nc(=S)[nH]c3ccccc23)cc1OC	–	–	·	·	·	·
COc1ccc(S(=O)(=O)NCC2CCCN(Cc3cccnc3)C2)cc1 (stereo unspecified)	·	–	–	–	–	·
C/C(=N/NC(=O)c1cccs1)c1ccc(NC(=O)COc2ccc(Cl)cc2)cc1	–	31.8	·	·	·	–
COc1cccc(-c2ccc([C@@H]3[C@H]4CN(C(=O)C5CCCCC5)CC(=O)N4[C@H]3CO)cc2)c1	·	·	–	–	–	·
Cc1noc(C)c1NC(=O)N(C)C[C@@H]1OCCCC[C@H](C)Oc2ccc(NC(=O)Nc3cccc4ccccc34)cc2C(=O)N([C@H](C)CO)C[C@@H]1C	–	·	·	·	·	·
C[C@@H]1CN([C@@H](C)CO)C(=O)c2cc(-c3ccccc3)cnc2O[C@H]1CN(C)C(=O)c1ccccc1F	–	·	–	–	–	·
O=C(COc1ncnc2ccccc12)Nc1cc(S(=O)(=O)N2CCOCC2)ccc1Cl	–	46	–	·	–	–
C[C@@H]1CCCCO[C@H](CN(C)Cc2ccccc2)[C@H](C)CN([C@H](C)CO)C(=O)c2cc(NC(=O)CCC(F)(F)F)ccc2O1	–	·	–	–	–	·
C/C(=N\NC(=O)c1nnn(-c2nonc2N)c1C(C)C)c1ccncc1	–	–	–	–	–	·
OC(COC(c1ccc(Cl)cc1)c1ccc(Cl)cc1)CN1CCCC1 (stereo unspecified)	–	–	·	·	·	·
COc1ccc2c3c(n(C)c2c1)[C@H](CO)N(C(=O)Nc1ccc(F)cc1)CC31CCN(C)CC1	·	·	–	–	–	·
O=C1COc2ccc(C(=O)CSc3nnc(NCc4ccccc4)s3)cc2N1	·	43	–	–	–	–
CO[C@@H]1CN(C)C(=O)c2cc(NC(=O)Nc3ccccc3)ccc2OC[C@H](C)N(CC2CC2)C[C@H]1C	–	·	–	–	–	·
C[C@@H]1CCCCO[C@H](CN(C)C(=O)Nc2ccc3c(c2)OCO3)[C@@H](C)CN([C@H](C)CO)C(=O)c2cc(NC(=O)NC3CCCCC3)ccc2O1	–	·	·	·	·	·
COc1ccc(/C=C2\SC(=O)N(CC(=O)Nc3ccc(F)cc3)C2=O)cc1O	–	18.9	–	–	–	–
COc1ccc2c3c(n(C)c2c1)[C@@H](CO)N(C(=O)Nc1ccc(F)cc1)CC31CN(Cc2ccccc2F)C1	·	·	–	?	–	·
CCCNC(=O)N(C)C[C@H]1Oc2cc(C3=CCCC3)ccc2S(=O)(=O)N([C@@H](C)CO)C[C@@H]1C	–	·	–	–	–	·
Cc1ccc(S(=O)(=O)Nc2ccc3c(c2)CC(=O)N([C@@H](C)CO)C[C@@H](C)[C@H](CN(C)S(=O)(=O)c2cn(C)cn2)O3)cc1	–	·	–	–	–	·
O=C(NCc1ccc2c(c1)OCO2)c1ccc(CS(=O)Cc2ccc(Cl)cc2)o1 (stereo unspecified)	–	–	–	–	–	·
O=C(NCc1ccco1)c1ccc2c(=O)n(-c3ccccc3)c(=S)[nH]c2c1	–	35	·	·	·	–
O=C(CNC(=O)c1ccc(N2C(=O)c3ccccc3C2=O)cc1)OCC(=O)c1ccc(Cl)cc1	–	113	–	–	–	–
SMILES	RAD54 branch	dFosB act-1	RAD52 inh	AF4-AF9 inh	S100A4 MyoIIA	dFosB act-2
COCCNC(=O)C[C@@H]1CC[C@H]2[C@H](COc3ccc(NC(=O)Nc4ccccc4)cc3C(=O)N2C)O1	–	·	–	–	–	·
CC(C)c1ccc(Nc2c([N+](=O)[O-])c(=O)n(C)c3ccccc23)cc1	–	–	–	–	–	·
C/C(=N/NC(=O)CSCc1ccc(Cl)cc1)c1cccc(NC(=O)c2ccccc2)c1	–	38.5	·	·	·	–
CCc1ccccc1NC(=O)CCc1nc(-c2ccc(C)cc2)no1	–	21	·	·	·	–
O=[N+]([O-])c1ccc(Nc2nc(N/N=C/c3cccc(F)c3)nc(N3CCCC3)n2)cc1	·	120	–	–	–	–
C/C(=N\NC(=O)c1c(Cl)c(C)nn1C)c1ccc(NC(=O)COc2ccc(Cl)cc2C)cc1	–	33.3	·	·	·	–
C=CCOc1c(Br)cc(/C=N/NC(=O)Cc2ccc(C(F)(F)F)cc2[N+](=O)[O-])cc1OC	–	36.7	·	·	·	–
Cc1ccccc1NC(=O)c1ccc(F)c(S(=O)(=O)N2CCN(c3ccccn3)CC2)c1	·	19	–	–	–	–
Nc1nc(Nc2ccccc2)nc(NCc2ccco2)c1[N+](=O)[O-]	–	27	·	·	·	–
Cc1cccc(NC(=O)NNC(=O)COc2ccc([N+](=O)[O-])cc2)c1C	–	31	–	–	–	–
O=C1COc2ccc(C(=O)COc3ccc([N+](=O)[O-])cc3)cc2N1	·	18	–	–	–	–
CCOC(=O)c1c(CSC(=N)N)n(-c2ccccc2)c2cc(Br)c(OC(C)=O)cc12	·	30.4	–	–	–	?
CO[C@H]1CC[C@H]2CCN(C)C(=O)[C@@H](C)[C@@H](OC)CN(C)C(=O)c3cc(C#N)ccc3OC[C@@H]1O2	–	·	–	–	–	·
CS(=O)(=O)N(CC(=O)Nc1c(F)cccc1F)c1ccc(C23CC4CC(CC(C4)C2)C3)cc1	–	54	·	·	·	–
COC(=O)[C@@H]1[C@@H](CO)[C@@H]2Cn3c(ccc(C4=CCCCC4)c3=O)[C@@H]2N1CC1CCCCC1	–	·	–	–	·	·
CN1C(=O)c2cc(NC(=O)C3CC3)ccc2OC[C@H]2O[C@@H](CC(=O)NCc3ccccc3F)CC[C@@H]21	·	·	–	–	–	·
COc1ccc(N2CCN(CCCNC(=O)C3CCC(CNc4nc(=S)[nH]c5ccccc45)CC3)CC2)cc1 (stereo unspecified)	·	–	–	–	–	·
CCC(=O)Nc1ccc2c(c1)OC[C@H](C)N(C(=O)COC)C[C@@H](C)[C@@H](OC)CN(C)C2=O	–	·	–	–	–	·
CN(C)CCCN(C(=O)c1ccco1)c1nc2ccc(F)cc2s1	·	–	–	–	–	·
COc1ccc(Cc2nc3c4c(ncn3n2)Oc2c(ccc3ccccc23)C4c2ccc(OC)c(OC)c2)cc1 (stereo unspecified)	·	32	–	–	–	–
CO[C@@H]1CN(C)C(=O)c2ccc(NC(C)=O)cc2OC[C@H](C)N(Cc2ccc(F)cc2)C[C@H]1C	–	·	–	–	–	·
O=C(Nc1cccc(O)c1)c1cccc(C(=O)Nc2cccc(O)c2)c1	–	–	–	–	–	·
CCc1cc2ccc(C)c(C)c2nc1SCC(=O)NNC(=O)c1ccco1	·	28	–	–	–	–
